Experimental data: ChEMBL document CHEMBL1142378, “Characterization and crystal structure of Escherichia coli KDPGal aldolase” (Bioorg Med Chem, 2008)

Experiments:
[1] = system: T1, KHG/KDPG aldolase (Escherichia coli (strain K12)), P0A955 [T161A]; assay: Ratio of kcat to Km of Escherichia coli KDPG aldolase T161A mutant
T1 sequence (whole entry): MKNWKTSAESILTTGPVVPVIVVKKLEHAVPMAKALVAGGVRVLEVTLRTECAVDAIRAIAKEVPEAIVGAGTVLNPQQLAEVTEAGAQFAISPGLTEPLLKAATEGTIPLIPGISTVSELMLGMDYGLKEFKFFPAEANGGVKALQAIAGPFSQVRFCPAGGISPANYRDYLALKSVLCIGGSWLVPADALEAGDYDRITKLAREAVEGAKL
Summary of the method: (§1)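 KDPG aldolase T161A or T161V mutants were expressed from the pET plasmid in DF71 (eda–) cells, induced with 1 mM IPTG at 25 °C for 16 h, and purified on nickel resin. Assays used 20 mM HEPES pH 7.0, 0.42 mM NADH, KDPG at 0.2×–5× KM and 105 U rabbit-muscle L-lactate dehydrogenase, started with enzyme. A340 was monitored for 5 min, and initial velocities were fitted to Michaelis–Menten.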

[2] = system: T2, 2-dehydro-3-deoxy-6-phosphogalactonate aldolase (Escherichia coli (strain K12)), Q6BF16 [V154T]; assay: Ratio of kcat to Km for Escherichia coli KDPGal aldolase V154T mutant
T2 sequence (whole entry): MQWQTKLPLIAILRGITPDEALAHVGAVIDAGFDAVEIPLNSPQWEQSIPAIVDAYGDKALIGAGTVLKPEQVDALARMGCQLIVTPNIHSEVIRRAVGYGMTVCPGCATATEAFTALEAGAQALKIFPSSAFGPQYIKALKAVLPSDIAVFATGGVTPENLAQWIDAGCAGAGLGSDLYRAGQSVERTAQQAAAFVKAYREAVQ
Summary of the method: (§2)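 V154A or V154T KDPGal aldolase was made by Quikchange and expressed in DF71 (eda–) cells, with 1 mM IPTG induction at 25 °C for 16 h. It was nickel-affinity purified. Retro-aldol cleavage of KDPGal (0.2×–5× KM) was coupled to L-lactate dehydrogenase (105 U) in 20 mM HEPES pH 7.0 with 0.42 mM NADH. Aldolase was added last, and A340 loss was read over 5 min. Kinetic constants came from Michaelis–Menten fits of initial rates.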

[3] = system: T3, 2-dehydro-3-deoxy-6-phosphogalactonate aldolase (Escherichia coli (strain K12)), Q6BF16 [V154A]; assay: Ratio of kcat to Km for Escherichia coli KDPGal aldolase V154A mutant; summary of the method: as §2
T3 sequence (whole entry): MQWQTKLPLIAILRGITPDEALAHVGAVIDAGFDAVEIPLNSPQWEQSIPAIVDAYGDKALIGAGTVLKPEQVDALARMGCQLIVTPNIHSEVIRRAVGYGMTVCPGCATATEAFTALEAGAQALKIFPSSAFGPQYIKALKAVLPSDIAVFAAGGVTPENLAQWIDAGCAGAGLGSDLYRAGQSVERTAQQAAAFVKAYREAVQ

Escherichia coli [4] = assay: Ratio of kcat to Km of Escherichia coli KDPG aldolase
Summary of the method: (§3)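 Wild-type KDPG aldolase activity toward KDPG (0.2×–5× KM) was read through a coupled L-lactate dehydrogenase system: 20 mM HEPES pH 7.0, 0.42 mM NADH, 105 U LDH. Aldolase was added to start the reaction, NADH loss was followed at 340 nm for 5 min, and Michaelis–Menten fits gave the parameters.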

Escherichia coli [5] = assay: Activity of Escherichia coli KDPG aldolase; summary of the method: as §3
Escherichia coli [6] = assay: Ratio of kcat to Km for Escherichia coli KDPGal aldolase
Summary of the method: (§4)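 The enzyme started a coupled L-lactate dehydrogenase assay in 20 mM HEPES pH 7.0 with 0.42 mM NADH, KDPGal at 0.2×–5× KM and 105 U LDH. The A340 decrease was followed for 5 min. Initial slopes were fitted to Michaelis–Menten.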

[7] = system: T4, KHG/KDPG aldolase (Escherichia coli (strain K12)), P0A955 [T161V]; assay: Ratio of kcat to Km of Escherichia coli KDPG aldolase T161V mutant; summary of the method: as §1
T4 sequence (whole entry): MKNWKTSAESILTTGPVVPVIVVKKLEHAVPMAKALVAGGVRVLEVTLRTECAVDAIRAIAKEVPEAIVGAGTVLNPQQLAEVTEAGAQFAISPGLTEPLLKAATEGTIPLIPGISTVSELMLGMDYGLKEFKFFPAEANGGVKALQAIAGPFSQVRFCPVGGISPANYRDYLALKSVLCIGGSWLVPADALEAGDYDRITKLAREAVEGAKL

Escherichia coli [8] = assay: Activity of Escherichia coli KDPGal aldolase; summary of the method: as §4
[9] = substrate: O=C(O)C(=O)C[C@H](O)[C@@H](O)COP(=O)(O)O; assay: (§5) Activity of Escherichia coli KDPGal aldolase V154T mutant; summary of the method: as §2
[10] = substrate: O=C(O)C(=O)C[C@H](O)[C@H](O)COP(=O)(O)O; assay: as §5; summary of the method: as §2
[11] = substrate: O=C(O)C(=O)C[C@H](O)[C@@H](O)COP(=O)(O)O; assay: (§6) Activity of Escherichia coli KDPGal aldolase V154A mutant; summary of the method: as §2
[12] = substrate: O=C(O)C(=O)C[C@H](O)[C@H](O)COP(=O)(O)O; assay: as §6; summary of the method: as §2

`O=C(O)C(=O)C[C@H](O)[C@H](O)COP(=O)(O)O` gave a Ratio [1] of 58 mM⁻¹ s⁻¹, a Ratio [2] of 0.1 mM⁻¹ s⁻¹ and a Ratio [3] of 0.02 mM⁻¹ s⁻¹. It also gave a Ratio (Escherichia coli [4]) of 800 mM⁻¹ s⁻¹, a Km (Escherichia coli [5]) of 100 µM and a kcat (Escherichia coli [5]) of 80 s⁻¹. For the same molecule, the Ratio (Escherichia coli [6]) was 1.1 mM⁻¹ s⁻¹, the Ratio [7] was 0.07 mM⁻¹ s⁻¹ and the Km (Escherichia coli [8]) was 1300 µM. It also gave a kcat (Escherichia coli [8]) of 1.4 s⁻¹.

Molecule `O=C(O)C(=O)C[C@H](O)[C@@H](O)COP(=O)(O)O` has a Ratio [1] of 5 mM⁻¹ s⁻¹, a Ratio [2] of 0.7 mM⁻¹ s⁻¹ and a Ratio [3] of 1.3 mM⁻¹ s⁻¹. For the same molecule, the Ratio (Escherichia coli [4]) was 2.8 mM⁻¹ s⁻¹, the Km (Escherichia coli [5]) was 600 µM and the kcat (Escherichia coli [5]) was 1.7 s⁻¹. It also gave a Ratio (Escherichia coli [6]) of 19 mM⁻¹ s⁻¹, a Ratio [7] of 0.1 mM⁻¹ s⁻¹ and a Km (Escherichia coli [8]) of 200 µM. The kcat (Escherichia coli [8]) was 3.8 s⁻¹.

B1: 2-dehydro-3-deoxy-6-phosphogalactonate aldolase (Escherichia coli (strain K12)), Q6BF16 V154T (protein)
chain: MQWQTKLPLIAILRGITPDEALAHVGAVIDAGFDAVEIPLNSPQWEQSIPAIVDAYGDKALIGAGTVLKPEQVDALARMGCQLIVTPNIHSEVIRRAVGYGMTVCPGCATATEAFTALEAGAQALKIFPSSAFGPQYIKALKAVLPSDIAVFATGGVTPENLAQWIDAGCAGAGLGSDLYRAGQSVERTAQQAAAFVKAYREAVQ
For B1, the Km [9] was 300 µM, the kcat [9] was 0.2 s⁻¹ and the Km [10] was 90 µM. The kcat [10] was 0.01 s⁻¹.

B2: 2-dehydro-3-deoxy-6-phosphogalactonate aldolase (Escherichia coli (strain K12)), Q6BF16 V154A (protein)
chain: MQWQTKLPLIAILRGITPDEALAHVGAVIDAGFDAVEIPLNSPQWEQSIPAIVDAYGDKALIGAGTVLKPEQVDALARMGCQLIVTPNIHSEVIRRAVGYGMTVCPGCATATEAFTALEAGAQALKIFPSSAFGPQYIKALKAVLPSDIAVFAAGGVTPENLAQWIDAGCAGAGLGSDLYRAGQSVERTAQQAAAFVKAYREAVQ
B2 was tested, and the Km [11] was 400 µM, the kcat [11] was 0.5 s⁻¹ and the Km [12] was 300 µM. The kcat [12] was 0.007 s⁻¹.
